Measurements of several laboratories.
Protocols differ between the studies behind these lines.
Target: Serine/threonine-protein kinase ULK1 (ULK1, Homo sapiens, UniProt O75385)
Effect on: enzyme activity
Mode: inhibitor
Residues used in one study (O75385 1-1050): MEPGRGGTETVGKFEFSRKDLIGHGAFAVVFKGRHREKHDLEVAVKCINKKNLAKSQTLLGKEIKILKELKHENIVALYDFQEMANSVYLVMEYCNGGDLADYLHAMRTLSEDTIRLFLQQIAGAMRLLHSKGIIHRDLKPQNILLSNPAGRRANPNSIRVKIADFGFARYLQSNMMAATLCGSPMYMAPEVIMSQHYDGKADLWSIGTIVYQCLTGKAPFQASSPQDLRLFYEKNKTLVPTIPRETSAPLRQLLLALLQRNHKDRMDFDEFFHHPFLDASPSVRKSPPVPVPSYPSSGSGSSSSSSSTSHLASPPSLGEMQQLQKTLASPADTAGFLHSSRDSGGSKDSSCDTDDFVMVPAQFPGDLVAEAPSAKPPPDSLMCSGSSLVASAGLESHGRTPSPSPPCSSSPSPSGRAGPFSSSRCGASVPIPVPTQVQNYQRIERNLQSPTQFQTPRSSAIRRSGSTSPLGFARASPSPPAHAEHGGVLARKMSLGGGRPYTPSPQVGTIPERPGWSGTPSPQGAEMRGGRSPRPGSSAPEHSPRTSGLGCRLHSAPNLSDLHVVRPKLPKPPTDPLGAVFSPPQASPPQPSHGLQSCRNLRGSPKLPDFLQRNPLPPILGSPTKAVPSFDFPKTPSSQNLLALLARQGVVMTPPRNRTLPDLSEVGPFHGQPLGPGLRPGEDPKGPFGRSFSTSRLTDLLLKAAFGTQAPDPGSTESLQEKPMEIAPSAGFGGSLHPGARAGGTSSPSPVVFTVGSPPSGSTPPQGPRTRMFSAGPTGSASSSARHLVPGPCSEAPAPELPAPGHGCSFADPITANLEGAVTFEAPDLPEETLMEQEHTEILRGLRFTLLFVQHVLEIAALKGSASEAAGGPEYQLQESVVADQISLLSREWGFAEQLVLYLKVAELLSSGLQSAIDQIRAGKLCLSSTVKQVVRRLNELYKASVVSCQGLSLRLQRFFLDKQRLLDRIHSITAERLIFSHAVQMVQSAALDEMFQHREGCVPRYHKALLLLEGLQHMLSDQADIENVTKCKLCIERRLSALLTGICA

O=C(NCCCNc1nc(Nc2cccc(NC(=O)N3CCCC3)c2)ncc1C1CC1)C1CCC1  remaining activity (radiometric; 1 µM): 17%
Cc1ccc(C(=O)Nc2ccc(CN3CCN(C)CC3)c(C(F)(F)F)c2)cc1C#Cc1cnc2cccnn12  remaining activity (23.5 nM): 76%
O=C(Nc1cnn(-c2csc(C(=O)NC3COC3)c2)c1)Nc1c(F)cccc1Cl  remaining activity (5 µM): 93.9%
COc1cc(Cl)c(C(=O)N[C@@H](CN[C@H]2CC[C@@H](N)CC2)Cc2ccc(C#N)cc2)cc1-c1ccc(CN[C@H](C)c2ccc(C)cc2)o1  remaining activity (1 µM): 95%
Cc1sc(C(=O)NC2COC2)cc1-n1cc(NC(=O)Nc2c(F)cccc2Cl)cn1  remaining activity (10 µM): 77.3%
COc1cc(Nc2cnc(C#N)c(O[C@H](C)CN(C)C)n2)ncc1-c1cnn(C)c1  remaining activity (radiometric; 1 µM): 60%
Cc1nn(CC(F)(F)F)cc1Nc1nccc(NCc2ccc(S(N)(=O)=O)cc2)n1  remaining activity (radiometric; 1 µM): 99%
CC(C)(O)[C@H]1CC[C@H](Nc2ccc3ncc(-c4cccc(C(F)(F)F)c4)n3n2)CC1  remaining activity (1 µM): 96.2%
